Hits are enriched below; roughly 2.2% of the tested compounds scored in any of these assays.
S100A4 MyoIIA – inhibitors of S100A4-myosin IIA peptide binding, primary screen, biochemical, fluorescence polarization, TAMRA-MyoIIA peptide. Protein S100-A4 (Homo sapiens), P26447. inhibition, % at 10.7 µM. actives 0.14% (n = 360,000);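 active means mean inhibition of at least 70% across replicates, with every replicate also reaching that level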
Target sequence (P26447 whole entry, looked up): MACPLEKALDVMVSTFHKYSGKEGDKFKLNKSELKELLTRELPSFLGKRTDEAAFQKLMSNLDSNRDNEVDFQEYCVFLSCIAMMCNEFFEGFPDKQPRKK
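assay system = human S100A4 monomer with TAMRA-labelled myosin IIA peptide | also added = labelled myosin peptide probe, 5 nM | incubation = 5 min between mix addition and reading | control set = DMSO and TFP controls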
FGF22 binding – binders of human FGF22 protein, primary screen, FGF22 synaptogenesis inhibitor project, biophysical, thermal shift, single point | Fibroblast growth factor 22 (Homo sapiens), Q9HCT0 | activity (Tm shift, normalised), % at 9.99 µM | actives 1.5% (n = 340,000) | recombinant FGF22 thermal shift, SYPRO orange fluorescence; percent of sucrose octasulfate shift, DMSO zero | AID 651658, 2012;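 active means mean Tm shift, scaled 0 neutral to 100 positive control, at about 1.3% or above, every replicate too, limit read from the data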
dFosB act – activators of delta FosB homodimer, primary screen, biochemical, fluorescence polarization, TAMRA-CDK5 oligo, single point | purified delta FosB; percent of positive-control signal above neutral wells | activation, % at 25 µM | actives 0.99% (n = 340,000) | AID 493131, 2011;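 active means mean activation above about 17%, with every replicate also reaching it, limit read from the data, passing the limit was not always enough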
Target sequence (P13346 whole entry, looked up): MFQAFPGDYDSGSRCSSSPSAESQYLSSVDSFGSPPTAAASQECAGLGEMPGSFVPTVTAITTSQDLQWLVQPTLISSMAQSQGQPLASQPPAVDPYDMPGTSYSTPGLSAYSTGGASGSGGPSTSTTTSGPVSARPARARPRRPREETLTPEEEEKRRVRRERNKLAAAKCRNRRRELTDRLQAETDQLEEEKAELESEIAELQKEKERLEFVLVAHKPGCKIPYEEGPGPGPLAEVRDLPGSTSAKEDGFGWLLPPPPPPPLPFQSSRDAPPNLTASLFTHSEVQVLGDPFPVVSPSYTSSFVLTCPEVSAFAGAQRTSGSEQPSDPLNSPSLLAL
CFTR F508del cor – F508del CFTR correction, initial screen, CFBE line, single point | CFBE cells, YFP halide quenching; stimulated with forskolin plus potentiator P3; % fluorescence drop versus neutral controls | activity (quench increase), % at 7.58 µM | actives 0.36% (n = 350,000);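 active means mean added fluorescence quench of at least 8% versus neutral control, with both replicates also reaching 8%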;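 further: cells transiently co-express mutant CFTR-F508del with the halide-sensitive YFP; corrector assay measuring rescue of mutant channel to the surface after 24 h compound exposure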
An asterisk follows results filed as active; · = no result given; + = active, no number.

SMILES	S100A4 MyoIIA	FGF22 binding	dFosB act	CFTR F508del cor
C[C@H]1CN([C@@H](C)CO)C(=O)Cc2cc(NS(=O)(=O)c3cn(C)cn3)ccc2O[C@@H]1CN(C)CC1CCCCC1	-3	-1	·	-3
COCC(=O)N1C[C@H](C)[C@H](OC)CN(C)C(=O)c2ccc(NC(=O)Nc3ccccc3)cc2OC[C@@H]1C	12	·	·	-2
COC(=O)CNc1cc(S(=O)(=O)N2CCCCC2)ccc1Oc1cccc(C)c1	-4	0	-1	-2
C[C@H](CO)N1C[C@H](C)[C@@H](CN(C)C(=O)Nc2ccc(C(F)(F)F)cc2)Oc2cc(-c3ccncc3)ccc2S1(=O)=O	-11	0	·	-2
CCN1C(=O)[C@H]2[C@@H](c3ccc(-c4ccc(Cl)c(Cl)c4)c(OC)c3)N[C@@](C)(C(=O)OC)[C@H]2C1=O	0	0	-9	-1
COC(CNC(=O)C1CCCN(S(=O)(=O)c2c(C)noc2/C=C/c2cccs2)C1)OC (configuration not stated)	-3	1.4*	-4	-1
Cc1nc(-c2ccc(C(=O)Nc3ccc(F)cc3)cc2)cs1	-3	43*	15	5
CN(Cc1ccc2nonc2c1)Cc1nc(CC2CC2)no1	-3	43*	2	1
CN(C)/C=C1\C=C2C(=O)c3ccccc3N2C1=O	76*	1	3	32*
COc1ccc(NC(=O)Nc2ccc3c(c2)C(=O)N([C@@H](C)CO)C[C@@H](C)[C@@H](CN(C)CC2CCCCC2)OCCCC[C@H](C)O3)cc1	11	1.3*	·	3
C[C@H](CO)N1C[C@H](C)[C@H](CN(C)C(=O)c2ccc(F)cc2)Oc2ncc(Br)cc2C1=O	0	0	·	4
COc1cccc(C(=O)Nc2sc3c(c2C(=O)O)CCCC3)c1	-3	0	-1	-2
Cn1c(=O)c2c(nc(NCCNC(=O)c3ccco3)n2Cc2ccc(F)cc2)n(C)c1=O	-3	1.8*	2	-1
C/C(CC(=O)Nc1ccc(C)c(Cl)c1)=N\NC(=O)c1ccncc1	3	44*	-5	1
COC(=O)CNc1cc(S(=O)(=O)N2CCCCC2)ccc1Oc1ccc(C(=O)OC)cc1	-5	0	-10	8.7*
Cc1ccc(CNC(=O)COC(=O)c2cccnc2Cl)cc1	4	43*	-4	1
COc1ccc(-c2cc(C(F)F)n3ncc(C(=O)N4CCc5ccccc54)c3n2)cc1	3	0	-10	14*
O=[N+]([O-])c1cc(Cc2ccccc2)cc(C=Nc2ccc(N3CCOCC3)cc2)c1O	·	·	-3	·
C[C@@H]1CN([C@H](C)CO)C(=O)c2cc(NS(C)(=O)=O)ccc2O[C@@H](C)CCCCO[C@@H]1CN(C)C(=O)NC1CCCCC1	3	0	·	1
C[C@@H]1CN([C@H](C)CO)C(=O)c2cc(C3=CCCC3)cnc2O[C@@H]1CN(C)C	-13	0	·	0
O=C(CN1CCc2ccccc2C1)Nc1ccc(F)cc1F	9	44*	-2	2
CCOc1cc(/C=N/NC(=O)CN2CCOCC2)ccc1OCc1ccccc1	·	·	4	·
C[C@@H]1CN([C@H](C)CO)C(=O)c2cc(N(C)C)ccc2O[C@@H]1CN(C)Cc1ccc(C(=O)Nc2ccccc2N)cc1	6	0	·	9.2*
O=C(Nc1ccc2c(c1)[C@H]1C[C@@H](CC(=O)N3CCc4ccccc4C3)O[C@H](CO)[C@H]1O2)NC1CCCC1	21	0	·	-2
COc1cc(NC(=O)c2cccs2)c(OC)cc1NC(=O)c1cccs1	·	·	-2	·
SMILES	S100A4 MyoIIA	FGF22 binding	dFosB act	CFTR F508del cor
O=C(CC1CC1)N1CC2(C1)[C@H](c1ccccc1)[C@@H](CO)N2C(=O)c1cnccn1	34	·	·	1
COc1ccc(NC(=O)Cc2c(C(=O)O)n(C)c3ccccc23)cc1OC	-2	43*	8	2
Cc1ccc(-c2nnc3n2CCCCC3)cc1	·	·	1	·
CO[C@H]1CN(C)C(=O)c2ccc(NC(=O)c3ccccc3F)cc2OC[C@H](C)NC[C@@H]1C	126*	·	·	-1
O=C(COC(=O)c1cccnc1)Nc1ccc2c(c1)OCO2	-2	43*	2	1
CC(=O)c1ccccc1NC(=O)COC(=O)/C=C/c1cccs1	-4	0	-12	2
Cc1c(C)n2c(SCC(=O)Nc3ccc4c(c3)OCCO4)nnc2[nH]c1=O	-6	44*	-4	2
C[C@H]1CN([C@@H](C)CO)S(=O)(=O)c2ccc(C3=CCCCC3)cc2O[C@H]1CN(C)C(=O)CN(C)C	-2	1	·	0
C[C@@H]1CN([C@@H](C)CO)C(=O)c2cc(NC(=O)Nc3cccc4ccccc34)ccc2O[C@@H](C)CCCCO[C@@H]1CN(C)CC1CCCCC1	14	1	·	-1
COc1ccccc1CNC(=O)C1(C)Oc2cccnc2NC1=O (configuration not stated)	0	0	-7	3
Cc1cc(C(=O)CN2C(=O)C(=O)N(Cc3ccccc3)C2=O)c(C)n1Cc1ccccc1	12	0	-6	9.4*
O=c1c(O)c(-c2ccccc2)oc2cc(O)cc(O)c12	0	0	-2	-1
CCN(CC)C(=O)[C@H]1CC(CC(=O)NCCc2ccccn2)C(=O)N2CCc3c([nH]c4ccccc34)[C@]12C (some centres not stated)	-3	43*	-4	3
Cc1noc(C)c1S(=O)(=O)Nc1ccc2c(c1)CC(=O)N([C@H](C)CO)C[C@H](C)[C@@H](CN(C)C(=O)Nc1ccc3c(c1)OCO3)O2	·	0	·	1
Cc1c(Cl)cnn1CC(=O)NC1C(=O)N2C(C(=O)O)=C(CSc3nnnn3C)CSC12 (configuration not stated)	2	43*	-4	0
Cc1ccc(N2CC(O)=C(c3nc4ccccc4c(=O)[nH]3)C2=N)cc1C	-4	43*	13	-1
CN(C)CCCN(C(=O)c1ccc(S(=O)(=O)N(C)C)cc1)c1nc2cc3c(cc2s1)OCO3	0	43*	0	1
CCc1nc2sccc2c(=O)[nH]1	-1	44*	-1	0
CC1(C(=O)NCCCN2CCOCC2)Oc2cccnc2NC1=O (configuration not stated)	-2	43*	3	-2
COc1ccc(OCCCC(=O)Nc2nc(C)c(C(C)=O)s2)cc1	-3	0	1	1
Cc1ccc(S(=O)(=O)/N=C/N(C)C)cc1	·	·	1	·
Cc1ccc(NC(=O)Cn2nc(-c3ccccc3)nc2-c2ccccc2)c(C)c1	-4	0	13	·
O=C(C[C@@H]1C[C@H]2c3cc(NC(=O)Nc4ccccc4)ccc3O[C@H]2[C@@H](CO)O1)NCC1CC1	9	0	·	5
C=CCNC(=O)Nc1ccc(Cl)cn1	-1	43*	1	2
Cc1ccc(S(=O)(=O)N(C)C[C@@H]2Oc3c(NC(=O)NC4CCCCC4)cccc3C(=O)N([C@H](C)CO)C[C@H]2C)cc1	-6	0	·	-1
COC(=O)c1ccccc1-c1c2ccc(=N)cc-2oc2cc(N)ccc12	+	-5	88*	62*
